Results published in ChEMBL document CHEMBL1141552, “Synthesis and antitubercular activity of 7-(R)- and 7-(S)-methyl-2-nitro-6-(S)-(4-(trifluoromethoxy)benzyloxy)-6,7-dihydro-5H-imidazo[2,1-b][1,3]oxazines, analogues of PA-824” (Bioorg Med Chem Lett, 2008).
≈ marks a conversion by molar mass, not a printed value.

How the values were obtained:
[1] = tested on: Mycobacterium tuberculosis; experiment: Antitubercular activity against Mycobacterium tuberculosis H37Rv under aerobic conditions; format: functional
Outline: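 Broth dilution MIC99 against Mtb H37Rv (ATCC 27294) and its H37Rv mutants under aerobic conditions. Compound stocks were made in DMSO at 20 mM.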

[2] = tested on: Mycobacterium tuberculosis; experiment: Antitubercular activity against Mycobacterium tuberculosis H37Rv by oxygen depletion assay; format: functional
Outline: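 Early-log Mtb cultures in Dubos broth were diluted 100-fold and sealed at a 0.5 head-space ratio, then stirred for 20 days to reach NRP-2. The cells were handled anaerobically and exposed to 1.95–500 μM drug in two-fold dilutions for 7 days at 37°C. After three washes, the cells were spotted on 7H11 agar for 3 weeks. MAC was taken as the concentration giving 90% reduction in visible growth.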

[3] = Aqueous solubility of the compound; format: physicochemical
Outline: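 Excess solid (3–5 mg) shaken in 0.5 mL water for 3 days, then centrifuged at 10,000g for 5 min. Supernatant diluted in water and analysed by LC/MS with UV peak area at 310 nm. Concentration read from a previously determined calibration curve, corrected for dilution.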

`C[C@@H]1Oc2nc([N+](=O)[O-])cn2C[C@@H]1OCc1ccc(OC(F)(F)F)cc1` gave an MIC [1] of 0.2 µM (≈ 0.0747 µg/mL), an MAC [2] of 16 µM and a solubility [3] of 9.89 µg/mL (≈ 26.5 µM).
`C[C@H]1Oc2nc([N+](=O)[O-])cn2C[C@@H]1OCc1ccc(OC(F)(F)F)cc1` gave an MIC [1] of 0.2 µM (≈ 0.0747 µg/mL), an MAC [2] of 8 µM and a solubility [3] of 10.3 µg/mL (≈ 27.6 µM).
Molecule `O=[N+]([O-])c1cn2c(n1)OC[C@@H](OCc1ccc(OC(F)(F)F)cc1)C2` [PRETOMANID] has an MIC [1] of 0.4 µM (≈ 0.144 µg/mL), an MAC [2] of 8 µM and a solubility [3] of 10.2 µg/mL (≈ 28.4 µM).
